Data published in ChEMBL document CHEMBL1287734, “Synthesis, molecular modeling and biological evaluation of guanidine derivatives as novel antitubulin agents” (Bioorg Med Chem, 2010).
The source made the active and inactive calls. The rule behind the calls is not given here.

Legend:
[1] = system: MCF7; assay: Antiproliferative activity against human MCF7 cells after 48 hrs by MTT assay; assay type: functional, cell-based; settings: MCF7, 48 h
Method in brief: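 After 24 h at 37 °C, 5% CO₂, compounds were added at preset concentrations for 48 h. MTT (2.5 mg/mL in PBS) was then added for 4 h, followed by 10% SDS–5% isobutyl alcohol–0.01 M HCl overnight at 37 °C. OD read at 570 nm. Triplicate wells per concentration; each assay run at least three times.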

[2] = Inhibition of bovine brain tubulin polymerization by turbidimetric analysis; design: species or system Bos taurus
Method in brief: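 Purified bovine brain tubulin (10 µM) preincubated with varying compound concentrations in glutamate buffer at 30 °C, then cooled to 0 °C. GTP added, mixtures warmed to 30 °C in cuvettes, and assembly followed by turbidity.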

[3] = system: MCF7; assay: Cell cycle arrest in human MCF7 cells assessed as accumulation at sub-G1 phase after 24 hrs by flow cytometry relative to control; assay type: functional
Method in brief: (§1)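 Cells treated at 50 nM or 500 nM for 24 h, collected and fixed overnight in 70% ethanol at −20 °C. After two PBS washes, RNase A (0.5 mg/mL) and propidium iodide (2.5 µg/mL) were added for 30 min. DNA content was measured by flow cytometry and the percentage of cells in each cycle phase was determined.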

[4] = system: MCF7; assay: Cell cycle arrest in human MCF7 cells assessed as accumulation at G1 phase after 24 hrs by flow cytometry relative to control; assay type: functional; method in brief: as §1
[5] = system: MCF7; assay: Cell cycle arrest in human MCF7 cells assessed as accumulation at S phase after 24 hrs by flow cytometry relative to control; assay type: functional; method in brief: as §1
[6] = system: MCF7; assay: Cell cycle arrest in human MCF7 cells assessed as accumulation at G2/M phase after 24 hrs by flow cytometry relative to control; assay type: functional; method in brief: as §1
[7] = system: MCF7; assay: Induction of apoptosis in human MCF7 cells assessed as morphological changes at 1 uM after 24 hrs using DAPI staining by fluorescence microscopic analysis; assay type: functional, cell-based
Method in brief: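 Cells cultured on 6-well plates and treated at 0 or 1.0 µM for 24 h. Fixed in ice-cold 4% paraformaldehyde for 20 min, then permeabilized in 0.1% sodium citrate/0.1% Triton X-100 for 2 min at 4 °C. Stained with DAPI (300 nM) and examined by fluorescence microscopy for nuclear morphology.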

[8] = system: MCF7; assay: Cell cycle arrest in human MCF7 cells assessed as accumulation at G2/M phase after 24 hrs by flow cytometry; assay type: functional, cell-based; method in brief: as §1
[9] = system: MCF7; assay: Cell cycle arrest in human MCF7 cells assessed as accumulation at sub-G1 phase at 50 nM after 24 hrs by flow cytometry relative to control; assay type: functional; method in brief: as §1
[10] = system: MCF7; assay: Cell cycle arrest in human MCF7 cells assessed as accumulation at G1 phase at 50 nM after 24 hrs by flow cytometry relative to control; assay type: functional; method in brief: as §1
[11] = system: MCF7; assay: Cell cycle arrest in human MCF7 cells assessed as accumulation at S phase at 50 nM after 24 hrs by flow cytometry relative to control; assay type: functional; method in brief: as §1
[12] = system: MCF7; assay: Cell cycle arrest in human MCF7 cells assessed as accumulation at G2/M phase at 50 nM after 24 hrs by flow cytometry relative to control; assay type: functional; method in brief: as §1
[13] = system: MCF7; assay: Cell cycle arrest in human MCF7 cells assessed as accumulation at sub-G1 phase at 500 nM after 24 hrs by flow cytometry relative to control; assay type: functional; method in brief: as §1
[14] = system: MCF7; assay: Cell cycle arrest in human MCF7 cells assessed as accumulation at G1 phase at 500 nM after 24 hrs by flow cytometry relative to control; assay type: functional; method in brief: as §1
[15] = system: MCF7; assay: Cell cycle arrest in human MCF7 cells assessed as accumulation at S phase at 500 nM after 24 hrs by flow cytometry relative to control; assay type: functional; method in brief: as §1
[16] = system: MCF7; assay: Cell cycle arrest in human MCF7 cells assessed as accumulation at G2/M phase at 500 nM after 24 hrs by flow cytometry relative to control; assay type: functional; method in brief: as §1

| Structure (SMILES) | IC50 [1] | IC50 [2] | other results |
| --- | --- | --- | --- |
| COc1ccc(C(/C=C/c2ccccc2)=N\NC(=N)N)cc1 | 13 µM | 130 µM |  |
| N=C(N)N/N=C(/C=C/c1ccccc1)c1ccccc1 | 17 µM | 140 µM |  |
| COc1ccc(/C=C/C(=N/NC(=N)N)c2ccccc2)cc1 | 14 µM | 140 µM |  |
| COc1cc2c(c(OC)c1OC)-c1ccc(OC)c(=O)cc1[C@@H](NC(C)=O)CC2 [COLCHICINE] |  |  | Activity [3]: 14.58%; Activity [4]: 8.58%; Activity [5]: 8.16%; Activity [6]: 43.11% |
| N=C(N)N/N=C(/C=C/c1cccc(F)c1)c1ccccc1 | 16 µM | 150 µM |  |
| COc1ccc(/C=C\c2cc(OC)c(OC)c(OC)c2)cc1O [COMBRETASTATIN A4] |  | 2.2 µM |  |
| Cc1ccc(/C=C/C(=N/NC(=N)N)c2ccccc2)cc1 | 16 µM | 170 µM |  |
| N=C(N)N/N=C(/C=C/c1cccc([N+](=O)[O-])c1)c1ccccc1 | 6.5 µM | 85 µM |  |
| Cc1ccc(C(/C=C/c2ccccc2)=N\NC(=N)N)cc1 | 14 µM | 150 µM |  |
| COc1ccccc1/C=C/C(=N/NC(=N)N)c1ccccc1 | 7.2 µM | 84 µM |  |
| COc1cccc(/C=C/C(=N/NC(=N)N)c2ccccc2)c1 | 13 µM | 130 µM |  |

Now from value to compound, other results behind:

| IC50 [1] | IC50 [2] | Structure (SMILES) | other results |
| --- | --- | --- | --- |
| 1.6 µM | 18 µM | N=C(N)N/N=C(/C=C/c1cccc2ccccc12)c1ccccc1 |  |
| 4.2 µM | 55 µM | N=C(N)N/N=C(/C=C/c1ccccc1Cl)c1ccccc1 |  |
| 4.2 µM | 52 µM | N=C(N)N/N=C(/C=C/c1ccccc1Br)c1ccccc1 |  |
| 2.5 µM | 28 µM | N=C(N)N/N=C(/C=C/c1ccc(F)cc1)c1ccccc1 |  |
| 1.2 µM | 16 µM | N=C(N)N/N=C(/C=C/c1ccc(OCc2ccccc2)cc1)c1ccccc1 |  |
| 1.9 µM | 24 µM | N=C(N)N/N=C(/C=C/c1ccccc1)c1ccc(Cl)c(Cl)c1 |  |
| 3.9 µM | 42 µM | N=C(N)N/N=C(/C=C/c1ccccc1F)c1ccccc1 |  |
| 0.8 µM | 12 µM | N=C(N)N/N=C(/C=C/c1ccc(-c2ccccc2)cc1)c1ccccc1 |  |
| 0.25 µM | 10 µM | N=C(N)N/N=C(/C=C/c1ccc(Br)cc1)c1ccccc1 |  |
| 0.7 µM | 14 µM | N=C(N)N/N=C(/C=C/c1ccc(Cl)cc1)c1ccccc1 |  |
| 0.35 µM | 15 µM | N=C(N)N/N=C(/C=C/c1ccccc1)c1ccc(Cl)cc1 |  |
| 0.09 µM | 8.4 µM | N=C(N)N/N=C(/C=C/c1ccccc1)c1ccc(Br)cc1 | Activity [7]: Active; Activity [8]: Dose-dependent effect; Activity [9]: 2.63%; Activity [10]: 48.76%; Activity [11]: 14.54%; Activity [12]: 23.38%; Activity [13]: 4.52%; Activity [14]: 1.5%; Activity [15]: 3.14%; Activity [16]: 54.12% |
